Compound activity deposited in PubChem by Sanford-Burnham Center for Chemical Genomics.
Apaf1 inhib: inhibitors of human Apaf-1 apoptosome; O14727; reconstituted apoptosome caspase-3 activity, DEVD-Rh110 fluorescence; inhibition, % at 20 µM; actives 0.71% (n = 330,000); active = inhibition of at least 40% at 20 µM
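Assay system – apoptosome proteins · Medium – Hepes buffer, pH 7.5 · Also added – cytochrome c with DEVD-Rh110 · Timing – 30 min compound preincubation, 50 min activation, room temperature · Detection – Rh110 fluorescence, excitation 480 nm, emission 540 nm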
SENP7 inh: SENP7 protease inhibition. actives 1.5% (n = 330,000). inhibition, % at 5 µM. recombinant SENP7, Z-RLRGG-aminoluciferin luminescence, 40 min;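 active = inhibition above about 50% at the single test dose, limit read from the data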
SENP6 block: SENP6 protease inhibition; Recombinant SENP6 catalytic domain, aminoluciferin luminescence; actives 1.8% (n = 330,000); Q9GZR1; AID 2599; inhibition, % at 10 µM;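 active = inhibition above about 50% at the single tested dose, limit read from the data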
UBC13 inh: blocks human UBC13 polyubiquitin chain formation; P61088; inhibition, % at 20 µM; actives 0.47% (n = 330,000); AID 485273; TR-FRET; in the data active = inhibition above about 45%, passing the limit was not always enough
Target sequence (P61088 whole entry, looked up): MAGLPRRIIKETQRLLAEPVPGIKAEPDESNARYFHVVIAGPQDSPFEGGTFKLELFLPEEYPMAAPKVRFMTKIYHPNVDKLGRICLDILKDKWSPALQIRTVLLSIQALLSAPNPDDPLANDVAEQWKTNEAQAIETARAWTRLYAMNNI
SENP8 block-1: inhibitors of human SENP8 protease; AID 602440; actives 0.64% (n = 360,000); inhibition, % at 20 µM; recombinant SENP8, Nedd8 substrate fluorescence; in the data active = inhibition mostly above about 40%, no sharp cut-off; inactive = mostly below about 27%
Target sequence (Q96LD8 whole entry, looked up): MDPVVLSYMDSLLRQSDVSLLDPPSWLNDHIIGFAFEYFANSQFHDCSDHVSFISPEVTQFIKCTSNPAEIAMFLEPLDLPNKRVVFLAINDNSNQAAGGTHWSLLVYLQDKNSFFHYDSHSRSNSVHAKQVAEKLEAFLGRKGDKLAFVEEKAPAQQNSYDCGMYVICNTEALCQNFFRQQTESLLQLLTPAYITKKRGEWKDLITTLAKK
SENP8 block-2: blocks the human protease SENP8. purified SENP8, Z-RLRGG-aminoluciferin cleavage, luminescence. inhibition, % at 10 µM. actives 1.2% (n = 330,000). AID 2540; in the data active = inhibition above about 50%
Apaf-1 inh conf: confirmation of Apaf-1 inhibitors. shares compounds with Apaf1 inhib. reconstituted apoptosome, caspase-3 DEVD-Rh110 fluorescence. inhibition, % at 20 µM. actives 25% (n = 1,800);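 active = mean inhibition of at least 40% at 20 µM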
Rh110 interf inh: counter-screen for Apaf-1 inhibitors: fluorescence interference; shares compounds with Apaf1 inhib; Rh110 fluorescence interference, quenched caspase reaction; activation (fluorescence interference), % at 20 µM; 1,800 tested, under 10 active; AID 504615;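 active = signal rise of 40% or more at 20 µM, treated as a fluorescence artifact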
Apaf1 inh interf: shows fluorescence interference in the Apaf-1 inhibitor assay format | IC50, µM | fluorescence interference counterscreen, Apaf-1 assay format | shares compounds with Apaf1 inhib | 460 tested, under 10 active; call rule not given here
Hits are given with their value; . = inactive; / = no result shown; ! = a repeat was not active. An excerpt weighted towards active compounds, which were near 3.1% of everything screened.

SMILES | Apaf1 inhib | SENP7 inh | SENP6 block | UBC13 inh | SENP8 block-1 | SENP8 block-2 | Apaf-1 inh conf | Rh110 interf inh | others
CCN(CC(=O)Nc1ccc2c(c1)OCCO2)C(=O)/C=C/c1cccc(OC)c1OC | . | . | . | . | . | . | / | /
CCOc1cc(C(c2c(C)[nH][nH]c2=O)c2c(C)[nH][nH]c2=O)ccc1OS(=O)(=O)c1ccc(C)cc1 | 41 | . | . | . | . | . | . | .
O[C@@H]1CN(Cc2cccs2)[C@@H](c2ccc(Cl)cc2)C[C@H]1n1cc(-c2ccc(F)cc2)nn1 | / | / | / | / | . | / | / | /
CN1CCCC1CCNc1ccc2sc3ccccc3c(=O)c2c1 (stereo not drawn) | 44 | . | . | . | . | . | . | .
COc1cc(CCCN2CCNC[C@@H]2c2ccccc2)cc(OC)c1OC | . | . | . | . | . | . | / | /
COc1ccc(C(C(=O)NC(C)(C)C)n2c(-c3ccc(-c4ccccc4)cc3)nc3ccccc32)cc1 (stereo not drawn) | / | / | / | / | . | / | / | /
CCCCCc1cc(=O)oc2c(C(CCN3CCN(c4ccccc4)CC3)c3ccc4c(c3)OCO4)c(OC)cc(OC)c12 (stereo not drawn) | . | . | . | . | . | . | / | /
O=C(Cc1cc(=O)[nH][nH]1)N/N=C/C(Cl)=C/c1ccccc1 | 49! | . | . | . | . | . | . | .
C[C@H](NC(=O)c1ccc(C(C)(C)C)cc1)C(=O)N1CCN(C/C=C/c2ccccc2)CC1 | 43 | . | . | . | . | . | . | .
CC1(OC(=O)C2CCCC2)C(=O)C=C2C=C(c3ccsc3)N(CCCCO)C=C2C1=O (stereo not drawn) | 54 | . | . | . | . | . | . | .
COC(=O)c1sccc1-c1ccc(C(N)=O)o1 | . | . | . | . | / | . | / | /
CCOc1ccc(/C=C2\SC(=S)N(C(C(=O)O)c3ccccc3)C2=O)cc1OC (stereo not drawn) | . | . | . | . | . | . | / | /
Cc1ccc(-c2ccc(/C=N\NC(=O)C3C(=O)NCC3c3ccccc3)o2)cc1Cl (stereo not drawn) | 43 | . | . | . | . | . | . | .
CCCS(=O)(=O)NC(=O)C1(C)CCCN(C(=O)c2ccc(OC)cc2OC)C1 (stereo not drawn) | / | / | / | / | . | / | / | /
COc1ccc(CN(C)C(=O)c2ccc(OCC(=O)Nc3cccc(C(F)(F)F)c3)c(OC)c2)c(OC)c1 | 44.9 | . | . | . | . | . | . | .
CC(C)[C@H](NC(=O)N1CCC(Cc2ccccc2)CC1)C(=O)O | 42 | . | . | . | . | . | . | .
CC(=O)N(C)C1=C(O)c2ccccc2C(=O)C1=O | 40.4 | . | . | . | 84.8 | . | . | .
O=C(NCCN1CCC(n2c(=O)[nH]c3ccccc32)CC1)c1ccc(F)cc1F | / | / | / | / | . | / | / | /
CC(=O)N1CCN(C(=S)NC(=O)C23CC4CC(CC(C4)C2)C3)CC1 | 47.5 | . | . | . | . | . | . | .
Oc1c(Cl)cc(CN2CCOCC2)c2cccnc12 | . | . | . | . | . | . | / | /
O=C1C=C(N2CCCCC2)c2ccccc2C1=O | 97.6 | 54.6 | 93.3 | . | . | 82.6 | 99.6 | . | Apaf1 inh interf=.
CCN(CC(=O)Nc1cc(S(=O)(=O)N2CCCCC2)ccc1Cl)Cc1ccccc1 | . | . | . | . | . | . | / | /
CC[C@]12c3[nH]c4ccccc4c3CCN1C(=O)C(CC(=O)NC/C=C(\C)CCC=C(C)C)C[C@@H]2C(=O)N1CCN(C(=O)c2ccco2)CC1 (stereo partly drawn) | . | . | . | . | . | . | / | /
NCCN1CCN(S(=O)(=O)c2ccc([N+](=O)[O-])cc2)C=C1c1ccc(Cl)cc1 | 43 | . | . | . | . | . | . | .
COc1ccccc1C(=O)Nc1ccc(Oc2nnc(-c3ccc(C)cc3)c3ccccc23)cc1 | 40 | . | . | . | . | . | . | .
SMILES | Apaf1 inhib | SENP7 inh | SENP6 block | UBC13 inh | SENP8 block-1 | SENP8 block-2 | Apaf-1 inh conf | Rh110 interf inh | others
O=C1C(=Cc2cccs2)C(=O)c2ccccc21 | . | . | . | . | . | . | / | /
CC(C)COc1ccc(C(=O)Nc2scc(-c3ccc(Cl)cc3Cl)c2C(N)=O)cc1 | 45.1 | . | . | . | . | . | . | .
O=C(/C=C/c1ccc(-c2ccccc2[N+](=O)[O-])o1)c1ccc(Br)cc1 | 48.8 | . | . | . | . | . | . | .
O=C1/C(=C/c2cccnc2)Sc2ccccc21 | . | . | . | . | . | . | / | /
c1ccc2c(c1)COc1c3cc4c(cc3nn1-2)OCO4 | / | / | / | / | . | / | / | /
CC1(C(=O)NS(=O)(=O)c2cccc(Cl)c2)CCN1C(=O)c1ccccc1CCc1ccccc1 (stereo not drawn) | / | / | / | / | . | / | / | /
O=C1C(=Cc2ccco2)C(=O)c2ccccc21 | 44.4 | . | . | . | . | . | . | .
COc1cc(CN2C[C@@H](CO)O[C@@H](n3cnc4c(N5CCCC5)ncnc43)C2)cc(OC)c1OC | / | / | / | / | . | / | / | /
CC1(c2nnnn2Cc2ccccc2)CCC(=O)N1c1ccc(N2CCOCC2)cc1 (stereo not drawn) | / | / | / | / | . | / | / | /
CCN(CC)c1ccc(N=Cc2ccc([N+](=O)[O-])o2)cc1 | 56 | . | . | . | . | . | . | .
Cc1cc(C)c(NC(=O)C2C(=O)Nc3ccccc3C(=O)N2C(C)(C)C)c(C)c1 (stereo not drawn) | / | / | / | / | . | / | / | /
Cc1cc(NC(=O)CS(=O)(=O)c2cn(Cc3cccc(C(F)(F)F)c3)c3ccccc23)no1 | / | / | / | / | . | / | / | /
Oc1ccc(-c2csc(Nc3ccc4c(c3)OCO4)n2)c(O)c1 | / | / | / | / | . | / | / | /
Cc1ccccc1OCCNc1cc(N2CC(C)NC(C)C2)ccc1[N+](=O)[O-] (stereo not drawn) | 56 | . | . | . | . | . | . | .
C#CCNC(=O)C[C@@H]1C[C@@]2(C(=O)OC)CC(C)(C)CC=C2N(CCCCCCCC)C1=O | / | / | / | / | . | / | / | /
